ChEMBL document CHEMBL1142096, “Reduced susceptibility of Haemophilus influenzae to the peptide deformylase inhibitor LBM415 can result from target protein overexpression due to amplified chromosomal def gene copy number” (2007)
In brackets after ≈: the same amount, converted by molar mass.

Key:
Type in all cases: functional
[1] = tested on: Haemophilus influenzae; assay: Antimicrobial activity against Haemophilus influenzae CDS23 mutant overexpressing Def by broth microdilution method
In short: (§1)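 MIC by CLSI broth microdilution, twofold serial dilutions in HTM broth.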

[2] = tested on: Haemophilus influenzae; assay: Antimicrobial activity against Haemophilus influenzae NB65044 by broth microdilution method; in short: as §1
[3] = tested on: Haemophilus influenzae; assay: Antimicrobial activity against Haemophilus influenzae CDS40 mutant with acrB insertional inactivation by broth microdilution method; in short: as §1
[4] = tested on: Haemophilus influenzae; assay: Antimicrobial activity against Haemophilus influenzae CDS01 mutant with acrB insertional inactivation by broth microdilution method; in short: as §1

| Compound | MIC [1] [µg/mL] | MIC [2] [µg/mL] | MIC [3] [µg/mL] | MIC [4] [µg/mL] |
| --- | --- | --- | --- | --- |
| CN(C)[C@@H]1C(O)=C(C(N)=O)C(=O)[C@@]2(O)C(O)=C3C(=O)c4c(O)cccc4[C@@](C)(O)[C@H]3C[C@@H]12 [TETRACYCLINE] | 0.5 (≈ 1.13 µM) | 0.5 (≈ 1.13 µM) | 0.5 (≈ 1.13 µM) | 0.5 (≈ 1.13 µM) |
| CCC[C@@H]1C[C@@H](C(=O)N[C@@H]([C@H]2O[C@H](SC)[C@H](O)[C@@H](O)[C@H]2O)[C@H](C)Cl)N(C)C1 [CLINDAMYCIN] | 4 (≈ 9.41 µM) | 8 (≈ 18.8 µM) | 0.5 (≈ 1.18 µM) | 0.5 (≈ 1.18 µM) |
| CCCC[C@H](CN(O)C=O)C(=O)N1CCC[C@H]1C(=O)Nc1ccc(F)c[n+]1[O-] | 64 (≈ 161 µM) | 4 (≈ 10.1 µM) | 4 (≈ 10.1 µM) | 0.25 (≈ 0.631 µM) |
